Assay results collected from several papers.
Lines come from different studies, so protocols differ.
Observed: cell growth or viability

SMILES	cell line	test	setting	CC50 [µM]
O=c1[nH]c(=O)c2ncn(CCOCP(=O)(O)O)c2[nH]1	HEL	–	72 h	111
Nc1nc(O)c2ncn(COC(CO)CO)c2n1	HEL	–	72 h	63
CCOP(=O)(OCC)[C@@H]1C[C@@H](n2cc(Cn3cnc4c(N)ncnc43)nn2)ON1C (racemic)	HEL	–	72 h	> 100
Cc1nc2ccc(Cl)cn2c1C(=O)N1CCN(CCn2cc(C3CC3)nn2)CC1	HeLa	resazurin	–	> 100
CCOP(=O)(OCC)[C@@H]1C[C@H](n2cc(Cn3cc(C)c(=O)[nH]c3=O)nn2)ON1C (racemic)	HEL	–	72 h	> 100
Cc1ccn2c(C(=O)N3CCN(Cc4cn(-c5ccccc5Cl)nn4)CC3)c(C)nc2c1	HeLa	resazurin	–	> 100
CCOP(=O)(OCC)[C@@H]1C[C@H](n2cc(Cn3ccc(=O)[nH]c3=O)nn2)ON1C (racemic)	HEL	–	72 h	> 100
O=c1[nH]c(=O)c2ncn(C[C@@H](CO)OCP(=O)(O)O)c2[nH]1	HEL	–	72 h	> 300
C[C@H](NC(=O)[C@]1(Cc2ccccc2)CCN1C(=O)OCc1ccccc1)C(=O)NC(C)(C)C	HEL	–	72 h	> 100
COc1ccc(S(=O)(=O)ON=C2C=C(C)C(=O)C(C)=C2)cc1	HPAC	–	–	> 30
Cc1nc2ccc(Cl)cn2c1C(=O)N1CCN(Cc2cn(-c3ccc(F)cc3)nn2)CC1	HeLa	resazurin	–	> 100
